Among the data in ChEMBL document CHEMBL1149913, “De novo design of nonpeptidic compounds targeting the interactions between interferon-alpha and its cognate cell surface receptor” (J Med Chem, 2008) are Activity values, retold here.

In assay [1] the target is T1, Interferon alpha/beta receptor 1 (Homo sapiens) (UniProt P17181).
T1 sequence (whole entry): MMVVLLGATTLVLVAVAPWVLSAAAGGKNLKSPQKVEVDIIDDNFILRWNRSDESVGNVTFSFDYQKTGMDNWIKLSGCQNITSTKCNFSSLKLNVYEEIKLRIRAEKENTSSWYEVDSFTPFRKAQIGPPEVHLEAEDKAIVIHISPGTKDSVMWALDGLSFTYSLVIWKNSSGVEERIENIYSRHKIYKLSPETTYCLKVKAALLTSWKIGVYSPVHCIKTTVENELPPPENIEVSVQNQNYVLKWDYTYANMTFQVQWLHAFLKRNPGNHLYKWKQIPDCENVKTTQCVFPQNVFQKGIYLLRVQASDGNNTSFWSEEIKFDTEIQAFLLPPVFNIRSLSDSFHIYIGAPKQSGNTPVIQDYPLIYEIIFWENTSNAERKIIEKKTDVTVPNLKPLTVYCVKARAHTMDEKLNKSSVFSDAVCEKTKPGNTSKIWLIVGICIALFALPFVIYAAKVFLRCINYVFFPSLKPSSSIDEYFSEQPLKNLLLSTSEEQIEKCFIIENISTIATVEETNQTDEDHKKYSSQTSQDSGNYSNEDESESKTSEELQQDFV
Nature of the assay: Activity at IFNAR in human Daudi cells assessed as induction of stat1 tyrosine phosphorylation at 100 umol after 5 to 30 mins. The class given is cell-based.

Assay [2] addresses T1, Interferon alpha/beta receptor 1 (Homo sapiens). As to the kind of experiment: Antagonist activity at IFNAR in human Daudi cells assessed as inhibition of IFN-inducible Stat1 tyrosine phosphorylation by SDS-PAGE. The class given is functional, cell-based. The method in brief: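 Daudi cells were left untreated or exposed to IFN alfacon-1 (100 pg) for 15 min, with or without compound (dose–response 20–100 µM). Lysates were run on SDS-PAGE, transferred to nitrocellulose and immunoblotted for phospho-Stat1. Membranes were stripped and reprobed for total Stat1, or β-actin served as the loading control.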

Assay [3] shares this target. As to the kind of experiment: Antagonist activity at IFNAR in human Daudi cells assessed as reduction of IFN-inducible Stat1:Stat1-pIRE complex formation at 100 umol by electrophoretic mobility shift assay. The class given is functional, cell-based. A general note: In EMSA bound probe runs differently from free probe, usually more slowly.
The target is the same in assay [4]. As to the kind of experiment: Antagonist activity at IFNAR in human Daudi cells assessed as reduction of IFN-inducible Stat1:Stat3-pIRE complex formation at 100 umol by electrophoretic mobility shift assay. Type of assay: functional, cell-based.

Activity calls are given as the source filed them. No cut-off for these calls is given here.

Consider `CN(C)CCSc1ccc(-c2cc(-c3cccs3)nc(SCCN(C)C)n2)cc1`, for which the outcome in assay [1] was inactive. In addition, the Activity result in assay [2] was “Dose-dependent effect”. Moreover, the outcome in assay [3] and in assay [4] was Active. On to `CC(C)OCCCNc1cc(OCCN(C)C)nc(Oc2ccc(CCN)cc2)n1`, for which the result in assay [1] was inactive. The same measure, in the same setting: for `CCOc1cc(OCCCCN)nc(NCCCOC(C)C)n1` the value was “inactive”. As for `COCCNc1cc(OCCN(C)C)nc(OCCNC(=N)N)n1`, the result in assay [1] was inactive. As for `CC(C)OCCCNc1nc(OCCN(C)C)cc(OC(C)C)n1`, the result in assay [1] was inactive.

With `COCCNc1cc(OC(C)C)nc(OC(C)C)n1`, in assay [1], the outcome was inactive. Same read-out and setting: for `CN(C)CCSc1nccc(-c2ccco2)n1` the value was “inactive”; for `COCCNc1cc(OCCN(C)C)nc(OCCN)n1`, “inactive”; for `COCCNc1nc(OCCCCN)cc(OCCN(C)C)n1`, “inactive”. The same measure, in the same setting: for `CC(C)OCCCNc1nc(OCCCN)cc(OC(C)C)n1` the value was “inactive”; for `CC(C)OCCCNc1nc(OCCN)cc(OCCN(C)C)n1`, “inactive”.

On to `CCOc1cc(OCCN(C)C)nc(NCCCOC(C)C)n1`, for which the outcome in assay [1] was inactive. As to `CN(C)CCSc1nccc(-c2cccs2)n1`, the result in assay [1] was inactive.

For the compound `COCCNc1cc(OCCN(C)C)nc(OCCCN)n1`, the outcome in assay [1] was inactive. On the same count and under the same terms, the same measure for `COCCNc1nc(OCCCCNC(=N)N)cc(OCCN(C)C)n1`: “inactive”; for `CCOc1cc(OCCCN)nc(NCCCOC(C)C)n1`: “inactive”.

Turning to `CC(C)OCCCNc1nc(OCCCCN)cc(OCCN(C)C)n1`, the result in assay [1] was inactive. Same read-out and setting: the same measure for `CCOc1cc(N(C)C)nc(NCCCOC(C)C)n1`: “inactive”; for `CC(C)OCCCNc1cc(OCCN(C)C)nc(OCCCNC(=N)N)n1`: “inactive”. Still for that read-out and setting: for `CC(C)Oc1cc(OCCN(C)C)nc(OCCN(C)C)n1` the value was “inactive”; for `CC(C)OCCCNc1cc(OCCN(C)C)nc(OCCCN)n1`, “inactive”. On the same count and under the same terms, for `CC(C)OCCCNc1nc(OCCCCNC(=N)N)cc(OCCN(C)C)n1` the value was “inactive”. In the case of `COCCNc1cc(OCCN(C)C)nc(OCCCNC(=N)N)n1`, the outcome in assay [1] was inactive. Same read-out and setting: the same measure for `COCCNc1cc(OCCN(C)C)nc(Oc2ccc(CCN)cc2)n1`: “inactive”; for `CCOc1cc(OCCN(C)C)nc(OCCN(C)C)n1`: “inactive”.

For `CN(C)CCSc1ccc(-c2cc(-c3ccco3)nc(SCCN(C)C)n2)cc1`, in assay [1], the outcome was inactive. Further, the Activity entry in assay [2] was “Dose-dependent effect”. The outcome in assay [3] and in assay [4] was Active.
